The list is not random: actives were taken first. Their share in the collection is about 3.8%.
KCNK3 inh: human KCNK3 channel inhibitors, primary screen, CHO cells, FluxOR thallium flux, B-score. Potassium channel subfamily K member 3 (Homo sapiens), O14649. FluxOR fluorescence; stronger effect = lower value. B-score at 10 µM. 0.84% of 340,000 active. AID 602410, 2012;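 active = B-score under library mean minus 4 SD, starting fluorescence ratio at most library mean plus 5 SD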;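 note: more negative B-score means stronger inhibition of thallium flux through KCNK3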
Kir21 inh: inhibitors of mouse Kir2.1 inward-rectifier potassium channel. Inward rectifier potassium channel 2 (Mus musculus), P35561. HEK293-Kir2.1, FluxOR thallium flux fluorescence; stronger effect = lower value. B-score at 10 µM. 0.85% of 310,000 active;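 active = fluorescence ratio B-score at or below minus 3 SD of library scores, with starting-brightness B-score within 2 SD, cut at about -4.2 in these data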;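 note: channel flux triggered by added potassium and thallium sulfate stimulus; B-score of peak minus minimum fluorescence over baseline after thallium stimulus; more negative B-score means stronger Kir2.1 block with less thallium influx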
hERG protect: hERG rescue from dofetilide block, primary screen, cell-based, CHO-hERG, FluxOR thallium flux, dofetilide IC70 | Voltage-gated inwardly rectifying potassium channel KCNH2 (Homo sapiens), Q12809 | dofetilide IC70 present | activation (rescue from dofetilide block), less the hit threshold, % at 10 µM | 0.51% of 310,000 active;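 active = activation above the mean of controls blocked by dofetilide plus 5 SD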;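 note: thallium influx through hERG after potassium depolarization seen as dye fluorescence rise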
KCNQ1 pot: potentiators or activators of KCNQ1 channel, primary screen, cell-based, thallium flux, high-throughput; CHO-K1 KCNQ1, thallium flux FluxOR fluorescence; stronger effect = higher value; 0.35% of 310,000 active; Potassium voltage-gated channel subfamily KQT member 1 (Homo sapiens), P51787; B-score at 10 µM; AID 2648, 2010;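 active = fluorescence ratio B-score, a plate-corrected score, at least three library SD, with initial intensity B-score within 5 SD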
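Doses: Single concentration per compound, DMSO matched to controls | Test system: KCNQ1-transfected CHO-K1 cells | Timing: 90 min dye loading and 20 min compound exposure, both at room temperature | Measured by: Kinetic FluxOR thallium fluorescence, 10-s 1-Hz baseline, 110-s post-stimulus read | Medium: Assay buffer with matched DMSO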
KCNQ1 inh: inhibitors of human KCNQ1 channel, primary screen, cell-based, thallium flux, high-throughput | CHO-K1 KCNQ1, FluxOR thallium flux fluorescence; stronger effect = higher value | B-score at 10 µM | 1.3% of 310,000 active | AID 2642, 2010;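 active = compounds whose thallium flux B-score, printed positive for inhibition, exceeds three library SD while starting fluorescence stays within three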;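 note: channel opened by potassium depolarization with thallium stimulus after 20 min compound exposure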
KCNK9 inh: KCNK9 potassium channel inhibitors, primary screen, HEK293 cells, thallium flux. AID 488922, 2010. B-score at 10 µM. FluxOR thallium flux fluorescence; stronger effect = lower value. 1.2% of 310,000 active. Potassium channel subfamily K member 9 (Homo sapiens), Q9NPC2;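 active = ratio B-score over 3 SD below the library mean, with starting fluorescence within 5 SD of its mean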;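 note: negative B-score means less thallium flux so channel inhibition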
KCNQ1 inh valid: KCNQ1 potassium channel inhibitors, confirmation, cell-based, Tl flux, duplicate; shares compounds with KCNQ1 inh; KCNQ1 cell line, FluxOR thallium flux fluorescence; inhibition, % at 10 µM; 93% of 1,600 active; AID 588353, 2011;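 active = primary screen active, with duplicate mean exceeding buffer control mean plus 3 SD of buffer wells, cut at about 28% in these data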
CHO Tl flux: thallium flux effects in parental CHO cells, counter-screen for KCNQ1 inhibitor project, cell-based, Tl flux | shares compounds with KCNQ1 inh | parental CHO-K1, FluxOR thallium flux fluorescence ratio; stronger effect = lower value; zero means no signal rise above baseline | fluorescence ratio (Tl flux) at 10 µM | 21% of 1,600 active;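 active = mean of duplicate thallium-flux fluorescence ratios in parental host cells more than 5 SD below the buffer control mean, cut at about 0.38 in these data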;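 note: ratio is peak minus minimum fluorescence divided by baseline fluorescence; actives read low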
KCNQ1 ephys val: KCNQ1 channel inhibitors, confirmation, orthogonal assay, cell-based, automated electrophysiology; AID 624120, 2012; 20% of 490 active; calls only at 10 µM; shares compounds with KCNQ1 inh; KCNQ1-CHO cells, automated patch clamp current;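 active = KCNQ1 current drop exceeding 3 SD of negative control wells, seen in both duplicate runs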;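 note: steady state current during a 2 s step from -80 to +40 mV; negative values mean current inhibition and positive values mean potentiation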
KCNQ2 spec: KCNQ2 channel inhibition, selectivity assay for KCNQ1 inhibitor project, cell-based; shares compounds with KCNQ1 inh; KCNQ2 cells, FluxOR thallium flux fluorescence; inhibition, % at 10 µM; 71% of 1,600 active; AID 651746, 2012;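 active = mean percent inhibition of the KCNQ2 thallium signal more than 5 SD above the buffer-only control wells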;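 note: KCNQ2 expressed in CHO cells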
KCNQ1 KCNE1 spec: KCNQ1/KCNE1 channel inhibition, selectivity assay for KCNQ1 inhibitor project, CHO-K1 cells, thallium flux, FluxOR | 77% of 1,600 active | FluxOR thallium flux fluorescence | AID 652147, 2013 | shares compounds with KCNQ1 inh | inhibition, % at 10 µM;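 active = mean percent inhibition of duplicate wells above the buffer-only control mean plus 3 SD of those controls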
Target sequence (P51787 whole entry, looked up): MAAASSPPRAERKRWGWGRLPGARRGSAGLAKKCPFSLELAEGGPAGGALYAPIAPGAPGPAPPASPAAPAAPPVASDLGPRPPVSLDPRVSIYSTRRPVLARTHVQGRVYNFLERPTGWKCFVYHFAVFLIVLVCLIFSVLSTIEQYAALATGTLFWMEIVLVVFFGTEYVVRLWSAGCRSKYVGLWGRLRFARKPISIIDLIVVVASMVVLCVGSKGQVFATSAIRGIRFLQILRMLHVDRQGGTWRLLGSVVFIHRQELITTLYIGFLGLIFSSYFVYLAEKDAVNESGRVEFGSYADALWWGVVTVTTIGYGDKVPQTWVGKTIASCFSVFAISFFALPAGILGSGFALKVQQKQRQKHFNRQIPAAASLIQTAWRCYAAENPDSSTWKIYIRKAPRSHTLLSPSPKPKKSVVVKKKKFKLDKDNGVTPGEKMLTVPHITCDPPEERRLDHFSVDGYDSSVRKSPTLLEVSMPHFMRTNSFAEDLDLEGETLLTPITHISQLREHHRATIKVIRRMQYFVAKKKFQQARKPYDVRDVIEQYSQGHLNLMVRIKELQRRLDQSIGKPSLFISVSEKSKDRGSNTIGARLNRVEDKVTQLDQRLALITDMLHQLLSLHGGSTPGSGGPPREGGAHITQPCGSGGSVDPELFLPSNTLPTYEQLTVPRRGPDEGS
Hits are given with their value; n = inactive; x = no result shown; + = active, no number.

SMILES	KCNK3 inh	Kir21 inh	hERG protect	KCNQ1 pot	KCNQ1 inh	KCNK9 inh	KCNQ1 inh valid	CHO Tl flux	KCNQ2 spec	KCNQ1 KCNE1 spec	others
COc1ccc(-n2c(=O)[nH]c3cc(C(=O)NCCc4ccccc4)ccc3c2=O)cc1OC	n	n	n	n	n	n	x	x	x	x
S=C(Nc1ccc(Br)cc1)NC1CCCC1	n	n	n	n	n	n	x	x	x	x
O=C(NNC(=O)c1cc(-c2ccncc2)nc2ccccc12)Nc1ccc(F)cc1	n	n	n	n	n	n	x	x	x	x
Cc1ccc(-c2cc(-c3ccccc3Cl)c(C#N)c(N)n2)o1	n	n	n	n	n	n	x	x	x	x
CC1Sc2ccc(S(=O)(=O)N3CCC(C(=O)NCC(C)c4ccccc4)CC3)cc2NC1=O (centres undefined)	n	n	n	n	7	n	56	n	n	n
O=C(CN1C2=NCCN2c2ccccc21)C12CC3CC(CC(C3)C1)C2	n	n	n	n	11	n	70.5	n	73.7%	39.5%
O=C(Nc1ccccc1N1CCCCC1)C1CCN(S(=O)(=O)c2ccccc2C(F)(F)F)CC1	n	n	n	n	11	n	64	n	101%	82%
Cc1cccc(N/C(N)=N/c2nc(C)c(Cc3ccccc3)c(=O)[nH]2)c1	n	n	n	n	n	n	x	x	x	x
CC(C)(C)NC(=O)COC(=O)c1ccccc1Nc1ccc(SC(F)F)cc1	n	n	n	n	6	n	119.0	0.372	108.7%	158.0%
O=C(Nc1ccccc1)Oc1cccc(Br)c1	n	n	n	n	n	n	x	x	x	x
COc1ccc(C(=O)CSc2[nH]c(=O)cc(C(F)(F)F)c2C#N)cc1	n	n	n	n	n	n	x	x	x	x
CCOc1nc(Nc2ccc(OC)c(Cl)c2)nc(N2CCN(c3ccc(OC)cc3)CC2)n1	n	n	n	n	7	n	113.5	n	79.0%	143.5%	KCNQ1 ephys val=n
CCN(CC)c1ccc(Nc2nc(N3CCOCC3)c3ccccc3n2)cc1	n	n	n	n	8	n	112.5	n	117.0%	100.5%	KCNQ1 ephys val=n
CC(C)CN1CCC(=O)N(CCOc2ccccc2)CC1	n	n	n	n	n	n	x	x	x	x
CCCCCCCCOC(=O)c1nc(Cl)c(Cl)c(N)c1Cl	n	n	n	n	7	n	101.0	n	65.0%	126.5%	KCNQ1 ephys val=n
Cc1cc(C)nc(NC(=O)c2ccc(COc3ccccc3Cl)cc2)c1	n	n	n	n	8	n	103	n	106%	123%	KCNQ1 ephys val=n
Cc1ccc(C(=O)NNC(=S)NCC2CCCO2)cc1[N+](=O)[O-] (centres undefined)	n	n	n	n	n	n	x	x	x	x
Cc1[nH]n(-c2ncc(-c3ccccc3)s2)c(=O)c1C(c1ccc(Cl)cc1)C(C#N)C#N (centres undefined)	n	n	n	n	7	n	45	n	n	69%
CC(C)Cn1c(N)c(C(=O)COC(=O)CCc2nc3ccccc3s2)c(=O)n(C)c1=O	n	n	n	n	8	n	132	n	84%	96%	KCNQ1 ephys val=n
CN1CCN(S(=O)(=O)c2ccc(NC(=O)Nc3cccc(Cl)c3)cc2)CC1	n	n	n	n	11	n	62.0	n	65.3%	n
Cc1ccc2ncc(S(=O)(=O)c3ccccc3)c(N3CCCCC3C)c2c1 (centres undefined)	n	n	n	n	7	n	126.0	0.322	130.7%	+
CCOC(=O)Cc1csc2nc(-c3ccccc3)nn12	n	n	n	n	n	n	x	x	x	x
COc1cccc(N2CCc3c(C)nc4ccc(Cl)cc4c32)c1	n	-13.9	n	n	6	n	101.5	n	98.3%	77.0%	KCNQ1 ephys val=+
O=C1C=C(c2cnc3ccccc3c2)C[C@@H](c2ccc3c(c2)OCO3)C1	n	x	x	x	x	x	x	x	x	x
CN(Cc1ccc(OC(F)F)cc1)C(=O)/C=C/c1ccc(S(=O)(=O)N2CCOCC2)cc1	n	x	x	x	x	x	x	x	x	x
SMILES	KCNK3 inh	Kir21 inh	hERG protect	KCNQ1 pot	KCNQ1 inh	KCNK9 inh	KCNQ1 inh valid	CHO Tl flux	KCNQ2 spec	KCNQ1 KCNE1 spec	others
COC(=O)c1cccc(NC(=S)Nc2ccc(Cl)c(Cl)c2)c1	n	n	n	n	8	n	167.5	n	n	n	KCNQ1 ephys val=n
CN(C(=O)COC(=O)CCCN1C(=O)c2cccc3cccc(c23)C1=O)C1CCS(=O)(=O)C1 (centres undefined)	n	n	n	n	n	n	x	x	x	x
CC(C)OC(=O)CSc1nc2c(c(C3CC=CCC3)c1C#N)CCC2 (centres undefined)	n	n	n	n	10	n	95.5	0.377	132.0%	106.0%
CCc1c(C)nc2nc(SCc3ccccc3Cl)[nH]n2c1=O	n	n	n	n	9	n	85	n	69%	34%
Cc1ccc(NC(=O)c2ccc(COc3ccccc3)o2)nc1	n	n	n	n	n	n	x	x	x	x
CCc1ccc(OCC(=O)c2c(O)c3ccccc3oc2=O)cc1	n	n	n	n	n	n	x	x	x	x
COC(=O)c1cccc(NC(=O)Nc2ccc(Cl)cc2)c1	n	n	n	n	7	n	44.5	n	n	n
N#Cc1cc2c(nc1SCC1COc3ccccc3O1)CCC2 (centres undefined)	n	n	n	n	8	n	105.5	n	98.7%	124.0%
O=C(Cc1nc2ccccc2[nH]1)c1ccc(Br)cc1	n	n	n	n	6	n	52	n	72%	51%
